# Columns and labels:
# [1] = target: Human immunodeficiency virus type 1 reverse transcriptase (Human immunodeficiency virus 1, UniProt Q72547); assay: Ability to inhibit HIV-1 Reverse Transcriptase (RT) using an rC-dG template/primer
# [2] = tested on: MT4; assay: Concentration of compound which inhibited greater than 95% the spread of infection of cultured MT-4 cells; type: functional, Homo sapiens
# Summary of the method: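 MT-4 cells infected with HIV-1 strain IIIb. The spread of infection was measured by p24 core antigen ELISA. The CIC95 is the lowest compound concentration that inhibited spread of infection by more than 95%.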
# [3] = tested on: MT4; assay: Compound was evaluated for the anti-viral activity against cultured MT-4 cells; type: functional, Homo sapiens
SMILES,IC50 [1],ClC95 [2],ClC95 [3]
O=C1Nc2ccc(Cl)cc2C(C#Cc2ccncc2)(C2CC2)N1 (stereo not drawn),450 nM,,
O=C1Nc2ccc(Cl)cc2C(C#Cc2cnccn2)(C2CC2)N1 (stereo not drawn),270 nM,,
O=C1Nc2ccc(Cl)cc2C(C#Cc2ccccc2)(C2CC2)N1 (stereo not drawn),17.7 nM,100 nM,
O=C1Nc2ccc(Cl)cc2C(C#Cc2ccccn2)(C2CC2)N1 (stereo not drawn),23.2 nM,25 nM,
CC(C)=CCN1Cc2cccc3nc(S)n(c23)C[C@H]1C,70 nM,,200 nM
O=C1Nc2ccc(Cl)cc2[C@@](C#Cc2ccccn2)(C2CC2)N1,12 nM,,
O=C1Nc2ccc(Cl)cc2C(C#Cc2cc([N+](=O)[O-])ccn2)(C2CC2)N1 (stereo not drawn),> 10000 nM,,
O=C1Nc2ccc(Cl)cc2C(C#Cc2ncccn2)(C2CC2)N1 (stereo not drawn),130 nM,,
Cc1ccnc2c1NC(=O)c1cccnc1N2C1CC1 [NEVIRAPINE],,,100 nM
CN1C(=O)Nc2ccc(Cl)cc2C1(C#Cc1ccccn1)C1CC1 (stereo not drawn),19.6 nM,,
N#Cc1ccccc1C#CC1(C2CC2)NC(=O)Nc2ccc(Cl)cc21 (stereo not drawn),10.8 nM,,12 nM
O=C1Nc2ccc(Cl)cc2C(C#Cc2ccccc2[N+](=O)[O-])(C2CC2)N1 (stereo not drawn),12.8 nM,,
O=C1Nc2ccc(Cl)cc2C(C#Cc2ccco2)(C2CC2)N1 (stereo not drawn),9.2 nM,,
CCc1cc(NCc2nc3c(Cl)ccc(Cl)c3o2)c(O)nc1C [L-697661],,,50 nM
O=C1Nc2ccc(Cl)cc2C(C#Cc2nccs2)(C2CC2)N1 (stereo not drawn),10.9 nM,,12 nM
O=C1Nc2ccc(Cl)cc2C(C#Cc2cncnc2)(C2CC2)N1 (stereo not drawn),1500 nM,,
O=C1Nc2ccc(Cl)cc2C(C#Cc2cccnc2)(C2CC2)N1 (stereo not drawn),64.5 nM,,
O=C1Nc2ccc(Cl)cc2[C@](C#Cc2ccccn2)(C2CC2)N1,9300 nM,,
